# Assay results as given in ChEMBL document CHEMBL3414548, “Luotonin-A based quinazolinones cause apoptosis and senescence via HDAC inhibition and activation of tumor suppressor proteins in HeLa cells” (Eur J Med Chem, 2015).
# Active and inactive are the calls of the source. No cut-off for these calls is given here.
# Assays:
# MCF7 = assay: Cytotoxicity against human MCF7 cells after 72 hrs by MTT assay; assay type: functional, cell-based; details: MCF7, 72 h
# Summary of the method: (§1)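 Cells were seeded at 1×10⁴ per well and preincubated 18 h at 37 °C, 5% CO₂. They were then exposed to 1–256 μM for 72 h with DMSO ≤0.25%. MTT was added for 2 h and formazan was solubilized in extraction buffer before reading OD at 570 nm. IC50 is mean ± SD of three independent experiments. HEK is the normal-cell line; cancer lines were grown in DMEM with 10% serum.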
# HeLa [1] = assay: Cytotoxicity against human HeLa cells after 72 hrs by MTT assay; assay type: functional, cell-based; summary of the method: as §1
# K562 = assay: Cytotoxicity against human K562 cells after 72 hrs by MTT assay; assay type: functional, cell-based; details: K562, 72 h; summary of the method: as §1
# [2] = Cytotoxicity against HEK cells after 72 hrs by MTT assay; assay type: cell-based; details: Homo sapiens, HEK293, 72 h; summary of the method: as §1
# HEK293 [3] = assay: Selectivity index, ratio of IC50 for HEK cells to IC50 for human MCF7 cells; assay type: functional
# Summary of the method: (§2)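 Selectivity index is IC50 in normal HEK cells divided by IC50 in the cancer cell line.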
# HeLa [4] = assay: Selectivity index, ratio of IC50 for HEK cells to IC50 for human HeLa cells; assay type: functional; summary of the method: as §2
# HEK293 [5] = assay: Selectivity index, ratio of IC50 for HEK cells to IC50 for human K562 cells; assay type: functional; summary of the method: as §2
# HeLa [6] = assay: Cell cycle arrest in human HeLa cells assessed as accumulation at G0/G1 phase at 4 uM after 48 hrs by propidium iodide staining-based flow cytometric analysis (reference value: 62%); assay type: functional
# HeLa [7] = assay: Cell cycle arrest in human HeLa cells assessed as accumulation at S phase at 4 uM after 48 hrs by propidium iodide staining-based flow cytometric analysis (reference value: 7%); assay type: functional
# HeLa [8] = assay: Cell cycle arrest in human HeLa cells assessed as accumulation at G2/M phase at 4 uM after 48 hrs by propidium iodide staining-based flow cytometric analysis (reference value: 31%); assay type: functional
# HeLa [9] = assay: Cell cycle arrest in human HeLa cells assessed as accumulation at G0 phase at 8 uM after 48 hrs by propidium iodide staining-based flow cytometric analysis (reference value: 3%); assay type: functional
# HeLa [10] = assay: Cell cycle arrest in human HeLa cells assessed as accumulation at G1 phase at 8 uM after 48 hrs by propidium iodide staining-based flow cytometric analysis (reference value: 68%); assay type: functional
# HeLa [11] = assay: Cell cycle arrest in human HeLa cells assessed as accumulation at S phase at 8 uM after 48 hrs by propidium iodide staining-based flow cytometric analysis (reference value: 10%); assay type: functional
# HeLa [12] = assay: Induction of senescence in human HeLa cells at 4 uM after 72 hrs by X-gal staining-based beta-galactosidase assay; assay type: functional, cell-based
# Summary of the method: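 HeLa cells in chamber slides were treated at 4 μM for 72 h. They were fixed in 3% paraformaldehyde and then in methanol at 4 °C. Staining used X-gal in sodium phosphate buffer with ferro/ferricyanide, 1 mM MgCl₂ and citric acid for 24 h. Senescent cells were scored by microscopy as enlarged, flattened and blue.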
# HeLa [13] = assay: Upregulation of p53 mRNA expression in human HeLa cells at 4 uM after 48 hrs by RT-PCR analysis; assay type: functional, cell-based
# Summary of the method: (§3)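 HeLa cells were treated at 4 μM for 48 h before RNA isolation. cDNA was amplified by RT-PCR with gene-specific primers, using GAPDH as loading control. Products were run on 1% agarose gel with ethidium bromide, and band intensity was quantified by densitometry.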
# HeLa [14] = assay: Upregulation of p21 mRNA expression in human HeLa cells at 4 uM after 48 hrs by RT-PCR analysis; assay type: functional, cell-based; summary of the method: as §3
# HeLa [15] = assay: Downregulation of EZH2 mRNA expression in human HeLa cells at 4 uM after 48 hrs by RT-PCR analysis; assay type: functional, cell-based; summary of the method: as §3
# HeLa [16] = assay: Downregulation of HDAC-1 mRNA expression in human HeLa cells at 4 uM after 48 hrs by RT-PCR analysis; assay type: functional, cell-based; summary of the method: as §3
# HeLa [17] = assay: Downregulation of HDAC-2 mRNA expression in human HeLa cells at 4 uM after 48 hrs by RT-PCR analysis; assay type: functional, cell-based; summary of the method: as §3
# HeLa [18] = assay: Downregulation of HDAC-5 mRNA expression in human HeLa cells at 4 uM after 48 hrs by RT-PCR analysis; assay type: functional, cell-based; summary of the method: as §3
# HeLa [19] = assay: Change in HDAC-6 mRNA expression in human HeLa cells at 4 uM after 48 hrs by RT-PCR analysis; assay type: functional, cell-based; summary of the method: as §3
# HeLa [20] = assay: Change in HDAC-7 mRNA expression in human HeLa cells at 4 uM after 48 hrs by RT-PCR analysis; assay type: functional, cell-based; summary of the method: as §3
# [21] = molecular target: Histone deacetylase (HDAC1 and HDAC2) (Homo sapiens, UniProt Q13547+Q92769); assay: Inhibition of HDAC1/2 in human HeLa cells using color de lys as substrate after 30 mins by colorimetric analysis; assay type: cell-based
# Summary of the method: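 HeLa cells were treated at 4 μM, with TSA as reference. Samples were then incubated 30 min with Color de Lys substrate and HDAC-1/2. Developer yields a yellow product, and absorbance was read at 405 nm.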
# HeLa [22] = assay: Induction of human p16 promoter activity transfected in human HeLa cells at 4 uM after 48 hrs by luciferase-based luminescence assay; assay type: cell-based
# Summary of the method: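 A 1.4 kb human p16 promoter in pGL3-basic luciferase vector was co-transfected into HeLa with a β-gal plasmid. Cells were then treated at 4 μM for 48 h. Lysate luciferase luminescence was normalized to β-galactosidase as internal control.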
# HeLa [23] = assay: Cell cycle arrest in human HeLa cells assessed as accumulation at G2/M phase at 4 uM after 48 hrs by propidium iodide staining-based flow cytometric analysis (reference value: 19%)
Compound,IC50 (MCF7),IC50 (HeLa [1]),IC50 (K562),IC50 [2],Ratio IC50 (HEK293 [3]),Ratio IC50 (HeLa [4]),Ratio IC50 (HEK293 [5]),Activity (HeLa [6]),Activity (HeLa [7]),Activity (HeLa [8]),Activity (HeLa [9]),Activity (HeLa [10]),Activity (HeLa [11]),Activity (HeLa [12]),Activity (HeLa [13]),Activity (HeLa [14]),Activity (HeLa [15]),Activity (HeLa [16]),Activity (HeLa [17]),Activity (HeLa [18]),also measured
O=c1c2ccccc2nc2n1Cc1cc3ccccc3nc1-2 [LUOTONIN A],9.28 µM,5.94 µM,28.8 µM,58 µM,6.25,9.76,2.01,75%,5%,20%,5%,72%,5%,Active,Active,Active,Active,Active,Active,Active,Activity (HeLa [19]): inactive; Activity (HeLa [20]): inactive; IC50 [21]: 6.4 µM; Activity (HeLa [22]): Active; Activity (HeLa [23]): 17%
Cc1nc2ccccc2c(=O)n1-c1ccccc1Cn1cc(-c2ccccc2)nn1,8 µM,5.94 µM,20.2 µM,256 µM,32,43.09,12.69,76%,6%,18%,7%,72%,6%,Active,Active,Active,Active,Active,Active,Active,Activity (HeLa [19]): inactive; Activity (HeLa [20]): inactive; IC50 [21]: 2.96 µM; Activity (HeLa [22]): Active; Activity (HeLa [23]): 15%
